Experimental data from ChEMBL document CHEMBL3616436, “Synthesis, cytotoxicity and antimicrobial activity of thiourea derivatives incorporating 3-(trifluoromethyl)phenyl moiety” (Eur J Med Chem, 2015).
pEC50: −log10 of the molar value. Values after ≈ are worked out from the molar mass of the structure shown. Active and inactive are the calls of the source. No cut-off for these calls is given here.

How the values were obtained:
Bacillus cereus = test: Antimicrobial activity against Bacillus cereus ATCC 11778 at 400 ug after 18 hrs by disc-diffusion method; type: functional; settings: ATCC 11778, 18 h, read-out: IZ
Outline: (§1)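 Disc diffusion on Mueller-Hinton II agar per CLSI; 9 mm paper discs loaded with 400 µg compound from DMSO solution, dried, placed on agar; growth inhibition zone diameter read after 18 h at 35°C.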

Enterococcus faecalis = test: Antimicrobial activity against Enterococcus faecalis ATCC 29212 at 400 ug after 18 hrs by disc-diffusion method; type: functional; settings: ATCC 29212, 18 h, read-out: IZ; outline: as §1
[1] = Cytotoxicity against bovine MDBK cells assessed as cell viability after 48 to 96 hrs by MTT assay; type: cell-based, Bos taurus; settings: cattle
Staphylococcus aureus [2] = test: Antimicrobial activity against Staphylococcus aureus ATCC 6538 after 18 hrs by twofold serial microdilution method; type: functional; settings: ATCC 6538, 18 h
Staphylococcus aureus [3] = test: Antimicrobial activity against Staphylococcus aureus ATCC 6538 at 400 ug after 18 hrs by disc-diffusion method; type: functional; settings: ATCC 6538, 18 h, read-out: IZ; outline: as §1
Micrococcus luteus [4] = test: Antimicrobial activity against Micrococcus luteus ATCC 10240 at 400 ug after 18 hrs by disc-diffusion method; type: functional; settings: ATCC 10240, 18 h, read-out: IZ; outline: as §1
[5] = Antiviral activity against Bovine viral diarrhea virus 1-NADL ATCC VR-534 infected in MDBK cells assessed as protection against virus-induced cytopathogenicity after 3 to 4 days by MTT assay; type: functional, cell-based; settings: Bovine viral diarrhea virus isolates and strains, ATCC VR-534, MDBK
Outline: (§2)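 Cells seeded in 96-well plates (BHK 5x10^4, MDBK 3x10^4 cells/well), grown overnight to confluence, infected at m.o.i. 0.01 (BHK for Reo-1, MDBK for BVDV); serial compound dilutions in maintenance medium with 0.5% inactivated FBS added after 1 h; viability by MTT after 3–4 days at 37°C; EC50 for 50% protection by linear regression.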

[6] = tested on: Staphylococcus epidermidis; test: Antimicrobial activity against Staphylococcus epidermidis ATCC 12228 after 18 hrs by twofold serial microdilution method; type: functional; settings: ATCC 12228, 18 h
Bacillus subtilis = test: Antimicrobial activity against Bacillus subtilis ATCC 6633 at 400 ug after 18 hrs by disc-diffusion method; type: functional; settings: ATCC 6633, 18 h, read-out: IZ; outline: as §1
[7] = tested on: Vesicular stomatitis virus; test: Antiviral activity against Vesicular stomatitis virus ATCC VR 1540 infected in African green monkey Vero 76 cells assessed as reduction of virus-plaque formation after 2 days by crystal violet staining; type: functional, organism-based; settings: ATCC VR 1540, Vero, 48 h
Human alphaherpesvirus 1 = test: Antiviral activity against Human herpesvirus 1 KOS ATCC VR-1493 infected in African green monkey Vero 76 cells assessed as reduction of virus-plaque formation after 3 days by crystal violet staining; type: functional, organism-based; settings: Human alphaherpesvirus 1, KOS ATCC VR1493, Vero, 72 h
Outline: (§3)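 Plaque reduction: Vero-76 at 2x10^5 cells/well grown to confluent monolayers, infected 2 h at 50–100 PFU/well; after removing unadsorbed virus, overlay of D-MEM, 1% inactivated FBS, 0.75% methylcellulose with or without serial compound dilutions; 3 days at 37°C, fixed and stained with crystal violet in 50% ethanol, plaques counted; EC50 by linear regression.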

WIL2-NS = test: Cytotoxicity against human WIL2-NS cells after 96 hrs by MTT assay; type: functional
Outline: (§4)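 Leukaemia/lymphoma lines seeded at 1×10^5 cells/ml in RPMI-1640 with 10% FCS and penicillin/streptomycin; incubated with serial dilutions at 37°C, 5% CO2; viability by MTT after 96 h; value is concentration reducing proliferation by 50%, with untreated controls undergoing at least three rounds of multiplication.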

[8] = Cytotoxicity against African green monkey Vero 76 cells assessed as cell viability after 48 to 96 hrs by crystal violet staining; type: cell-based; settings: chlorocebus sabaeus
Enterococcus hirae = test: Antimicrobial activity against Enterococcus hirae ATCC 10541 at 400 ug after 18 hrs by disc-diffusion method; type: functional; outline: as §1
[9] = Cytotoxicity against BHK cells assessed as cell viability after 48 to 96 hrs by MTT assay; type: cell-based, Mesocricetus auratus; settings: hamster
Micrococcus luteus [10] = test: Antimicrobial activity against Micrococcus luteus ATCC 9341 at 400 ug after 18 hrs by disc-diffusion method; type: functional; settings: ATCC 9341, 18 h, read-out: IZ; outline: as §1
[11] = tested on: Staphylococcus epidermidis; test: Antimicrobial activity against Staphylococcus epidermidis ATCC 35984 after 18 hrs by twofold serial microdilution method; type: functional; settings: ATCC 35984, 18 h
Coxsackievirus B5 = test: Antiviral activity against Human coxsackievirus B5 ATCC VR-29 infected in African green monkey Vero 76 cells assessed as reduction of virus-plaque formation after 3 days by crystal violet staining; type: functional, organism-based; settings: Enterovirus B, ATCC VR-29, Vero, 72 h; outline: as §3
Staphylococcus aureus [12] = test: Antimicrobial activity against Staphylococcus aureus ATCC 25923 after 18 hrs by twofold serial microdilution method; type: functional; settings: ATCC 25923, 18 h
[13] = tested on: Mammalian orthoreovirus 1; test: Antiviral activity against Reovirus type-1 ATCC VR-214 infected in BHK cells assessed as protection against virus-induced cytopathogenicity after 3 to 4 days by MTT assay; type: functional, cell-based; settings: Mammalian orthoreovirus 1, ATCC VR-214, BHK; outline: as §2
[14] = tested on: Mycobacterium tuberculosis; test: Antimycobacterial activity against drug-sensitive Mycobacterium tuberculosis Spec. 192; type: functional
Outline: (§5)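 Classical test-tube successive-dilution method in Youmans' modification of Proskauer and Beck liquid medium with 10% bovine serum. Inoculum came from 14-day cultures. DMSO stock was 10 mg/mL, diluted geometrically in medium. Tubes were incubated at 37 °C. Concentrations tested were 3.1, 6.2, 12.5, 25, 50 and 100 µg/ml. MIC is the minimum concentration inhibiting growth relative to compound-free tubes.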

Staphylococcus aureus [15] = test: Antimicrobial activity against Staphylococcus aureus NCTC 4163 after 18 hrs by twofold serial microdilution method; type: functional; settings: NCTC 4163, 18 h
Poliovirus 1 = test: Antiviral activity against Poliovirus type 1 ATCC VR-1562 infected in African green monkey Vero 76 cells assessed as reduction of virus-plaque formation after 2 days by crystal violet staining; type: functional, organism-based; settings: Enterovirus C, ATCC VR-1562, Vero, 48 h
CCRF-SB = test: Cytotoxicity against human CCRF-SB cells after 96 hrs by MTT assay; type: functional; outline: as §4
Proteus vulgaris = test: Antimicrobial activity against Proteus vulgaris NCTC 4635 at 400 ug after 18 hrs by disc-diffusion method; type: functional; outline: as §1
Yellow fever virus = test: Antiviral activity against Yellow fever virus 17D infected in BHK cells assessed as protection against virus-induced cytopathogenicity after 3 to 4 days by MTT assay; type: functional, cell-based
[16] = Cytotoxicity against human MT4 cells; type: cell-based
Staphylococcus aureus [17] = test: Antimicrobial activity against Staphylococcus aureus NCTC 4163 at 400 ug after 18 hrs by disc-diffusion method; type: functional; settings: NCTC 4163, 18 h, read-out: IZ; outline: as §1
[18] = tested on: Human immunodeficiency virus 1; test: Antiviral activity against HIV1 3B infected in human MT4 cells assessed as protection against virus-induced cytopathogenicity by MTT assay; type: functional, organism-based; settings: Human immunodeficiency virus 1, 3B
Staphylococcus aureus [19] = test: Antimicrobial activity against Staphylococcus aureus ATCC 25923 at 400 ug after 18 hrs by disc-diffusion method; type: functional; settings: ATCC 25923, 18 h, read-out: IZ; outline: as §1
Staphylococcus aureus [20] = test: Antimicrobial activity against Staphylococcus aureus ATCC 29213 after 18 hrs by twofold serial microdilution method; type: functional; settings: ATCC 29213, 18 h
[21] = tested on: Staphylococcus epidermidis; test: Antimicrobial activity against Staphylococcus epidermidis ATCC 12228 at 400 ug after 18 hrs by disc-diffusion method; type: functional; settings: ATCC 12228, 18 h, read-out: IZ; outline: as §1
CCRF-CEM = test: Cytotoxicity against human CCRF-CEM cells after 96 hrs by MTT assay; type: functional; outline: as §4
[22] = tested on: Staphylococcus epidermidis; test: Antimicrobial activity against Staphylococcus epidermidis ATCC 35984 at 400 ug after 18 hrs by disc-diffusion method; type: functional; settings: ATCC 35984, 18 h, read-out: IZ; outline: as §1
Staphylococcus aureus [23] = test: Antimicrobial activity against Staphylococcus aureus ATCC 29213 at 400 ug after 18 hrs by disc-diffusion method; type: functional; settings: ATCC 29213, 18 h, read-out: IZ; outline: as §1
[24] = tested on: Mycobacterium tuberculosis; test: Antimycobacterial activity against Mycobacterium tuberculosis H37Rv ATCC 25618; type: functional; outline: as §5
Vaccinia virus = test: Antiviral activity against Human Vaccinia virus ATCC VR-1549 infected in African green monkey Vero 76 cells assessed as reduction of virus-plaque formation after 3 days by crystal violet staining; type: functional, organism-based; settings: Orthopoxvirus vaccinia, ATCC VR-1549, Vero, 72 h

FC(F)(F)c1cccc(NC(=S)Nc2cccc(Cl)c2)c1
zone of inhibition at 400 µg/disc (Bacillus cereus): 23 mm
zone of inhibition at 400 µg/disc (Enterococcus faecalis): 20 mm
CC50 [1]: 19 µM
MIC (Staphylococcus aureus [2]): 32 µg/mL (≈ 96.7 µM)
zone of inhibition at 400 µg/disc (Staphylococcus aureus [3]): 29 mm
zone of inhibition at 400 µg/disc (Micrococcus luteus [4]): 27 mm
pEC50 [5]: < 4.72
MIC [6]: 32 µg/mL (≈ 96.7 µM)
zone of inhibition at 400 µg/disc (Bacillus subtilis): 26 mm
pEC50 [7]: < 4.70
pEC50 (Human alphaherpesvirus 1): < 4.70
CC50 (WIL2-NS): 11 µM
CC50 [8]: 20 µM
inhibition zone (IZ) (Enterococcus hirae): inactive
CC50 [9]: 9.5 µM
zone of inhibition at 400 µg/disc (Micrococcus luteus [10]): 30 mm
MIC [11]: 64 µg/mL (≈ 193 µM)
pEC50 (Coxsackievirus B5): < 4.70
MIC (Staphylococcus aureus [12]): 32 µg/mL (≈ 96.7 µM)
pEC50 [13]: < 5.02
MIC [14]: 100 µg/mL (≈ 302 µM)
MIC (Staphylococcus aureus [15]): 32 µg/mL (≈ 96.7 µM)
pEC50 (Poliovirus 1): < 4.70
CC50 (CCRF-SB): 9.6 µM
inhibition zone (IZ) (Proteus vulgaris): inactive
pEC50 (Yellow fever virus): < 5.02
CC50 [16]: 10 µM
zone of inhibition at 400 µg/disc (Staphylococcus aureus [17]): 29 mm
pEC50 [18]: < 5.00
zone of inhibition at 400 µg/disc (Staphylococcus aureus [19]): 27 mm
MIC (Staphylococcus aureus [20]): 32 µg/mL (≈ 96.7 µM)
zone of inhibition at 400 µg/disc [21]: 28 mm
CC50 (CCRF-CEM): 9.1 µM
zone of inhibition at 400 µg/disc [22]: 26 mm
zone of inhibition at 400 µg/disc (Staphylococcus aureus [23]): 27 mm
MIC [24]: 100 µg/mL (≈ 302 µM)
pEC50 (Vaccinia virus): < 4.70
